# Assay results published in ChEMBL document CHEMBL3392981, “Synthesis and pharmacological evaluation of dual acting ligands targeting the adenosine A2A and dopamine D2 receptors for the potential treatment of Parkinson's disease” (J Med Chem, 2015).
# Key:
# [1] = target: T1, D(2) dopamine receptor (Homo sapiens, UniProt P14416); test: Agonist activity at human dopamine D2L receptor expressed in CHO cell membranes incubated for 1 hr by [35S]GTPgammaS binding assay; assay type: functional; conditions: for pEC50: cho
# T1 sequence (P14416 whole entry): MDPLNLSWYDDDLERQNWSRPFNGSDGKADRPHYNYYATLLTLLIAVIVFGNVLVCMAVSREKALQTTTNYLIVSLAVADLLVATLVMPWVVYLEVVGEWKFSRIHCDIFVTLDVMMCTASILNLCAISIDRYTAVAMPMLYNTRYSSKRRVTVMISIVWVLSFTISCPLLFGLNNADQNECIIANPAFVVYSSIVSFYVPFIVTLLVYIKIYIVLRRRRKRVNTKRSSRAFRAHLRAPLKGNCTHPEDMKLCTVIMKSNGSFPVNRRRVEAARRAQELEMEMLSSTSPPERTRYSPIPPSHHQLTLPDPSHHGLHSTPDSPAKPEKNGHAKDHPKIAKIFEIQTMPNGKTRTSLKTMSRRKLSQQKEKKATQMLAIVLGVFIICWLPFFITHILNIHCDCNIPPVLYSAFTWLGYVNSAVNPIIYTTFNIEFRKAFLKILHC
# [2] = target: Adenosine receptor A2a (Homo sapiens, UniProt P29274); test: Inhibition of human adenosine A2A receptor expressed in FlpIn-CHO cells assessed as inhibition of NECA-induced cAMP accumulation incubated for 30 mins by fluorescence assay; assay type: functional, cell-based
# Chain of Adenosine receptor A2a (P29274 whole entry): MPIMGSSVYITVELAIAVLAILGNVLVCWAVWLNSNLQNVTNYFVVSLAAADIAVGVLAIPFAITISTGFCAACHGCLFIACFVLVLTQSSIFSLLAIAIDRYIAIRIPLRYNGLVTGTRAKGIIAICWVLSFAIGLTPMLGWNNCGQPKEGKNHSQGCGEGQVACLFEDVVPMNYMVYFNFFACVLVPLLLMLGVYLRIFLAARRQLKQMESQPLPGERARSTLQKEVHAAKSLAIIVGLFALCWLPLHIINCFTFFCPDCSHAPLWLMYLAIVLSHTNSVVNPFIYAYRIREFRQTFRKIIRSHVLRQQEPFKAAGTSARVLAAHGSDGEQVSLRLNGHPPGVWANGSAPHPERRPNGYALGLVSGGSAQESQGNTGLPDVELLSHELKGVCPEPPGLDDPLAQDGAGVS
# [3] = target: T1, D(2) dopamine receptor; test: Agonist activity at human dopamine D2L receptor expressed in CHO cell membranes incubated for 1 hr by [35S]GTPgammaS binding assay relative to 100 uM quinelorane; assay type: functional
# [4] = Blood-brain partition ratio in Wistar Han rat at 5 uM incubated for 4 hrs by dialysis and LC-MS/MS method; assay type: ADME, tissue-based; conditions: in vitro
# In short: (§1)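 Blood and brain tissue were taken from Wistar Han rat and tested in vitro. Percent fraction unbound was determined in each matrix (undiluted Fu). The brain:blood partition ratio (Kbb) was derived as an in vitro predictor of CNS penetration. Runs were in triplicate, and values are reported as mean ± SD.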
# [5] = Fraction unbound in Wistar Han rat brain at 5 uM incubated for 4 hrs by dialysis and LC-MS/MS method; assay type: ADME, tissue-based; in short: as §1
# [6] = Fraction unbound in Wistar Han rat blood at 5 uM incubated for 4 hrs by dialysis and LC-MS/MS method; assay type: ADME, tissue-based; in short: as §1
EC50 [1] [nM],pEC50 [1],IC50 ([2]; read-out: IC50) [nM],IC50 ([2]; read-out: pIC50 (converted)) [nM],Emax [3] [%],Kbb [4],"fraction unbound at 4 h, 5 µM [5]","fraction unbound at 4 h, 5 µM [6]",Structure (SMILES)
> 100000,< 4,–,–,–,–,–,–,NC1CCN(CCc2cccc3c2CC(=O)N3)CC1
> 100000,< 4,135,135,–,–,–,–,Nc1nc(NCCc2ccc(Oc3nc(Cl)nc(N4CCOCC4)n3)cc2)nc2nc(-c3ccco3)nn12
501,–,41,40.7,77,–,–,–,CCCN(CCCNC(=O)CCCCCCCNC(=O)CCCOc1ccc(CCNc2nc(N)n3nc(-c4ccco4)nc3n2)cc1)CCc1cccc2c1CC(=O)N2
> 100000,< 4,–,–,–,0.76,0.0849,0.0647,Nc1nc(NCCc2ccc(O)cc2)nc2nc(-c3ccco3)nn12 [ZM-241385]
785,–,110,110,68,–,–,–,CCCN(CCCNC(=O)CCCNC(=O)CCCOc1ccc(CCNc2nc(N)n3nc(-c4ccco4)nc3n2)cc1)CCc1cccc2c1CC(=O)N2
> 100000,< 4,–,–,–,–,–,–,O=C(O)C(F)(F)F.O=C1Cc2c(CCN3CCCNCC3)cccc2N1
484,–,35,35.5,79,–,–,–,CCCN(CCCNC(=O)CCCC(=O)Oc1ccc(CCNc2nc(N)n3nc(-c4ccco4)nc3n2)cc1)CCc1cccc2c1CC(=O)N2
> 100000,< 4,–,–,–,–,–,–,CC(C)(C)OC(=O)NC1CCN(CCc2cccc3c2CC(=O)N3)CC1
> 100000,< 4,437,437,–,–,–,–,COC(=O)CCCCCCCCCCCNC(=O)CCCOc1ccc(CCNc2nc(N)n3nc(-c4ccco4)nc3n2)cc1
204,–,18,18.2,95,–,–,–,CCCN(CCCNC(=O)CCCOc1ccc(CCNc2nc(N)n3nc(-c4ccco4)nc3n2)cc1)CCc1cccc2c1CC(=O)N2
> 100000,< 4,32,32.4,–,–,–,–,CCCN(CCc1cccc2c1CC(=O)N2)c1nc(N)n2nc(-c3ccco3)nc2n1
88,–,912,912,89,1.29,0.153,0.198,CCCN(CCCNc1nc(N)n2nc(-c3ccco3)nc2n1)CCc1cccc2c1CC(=O)N2
148,–,63,63.1,88,–,–,–,CCCN(CCCNC(=O)COc1ccc(CCNc2nc(N)n3nc(-c4ccco4)nc3n2)cc1)CCc1cccc2c1CC(=O)N2
> 100000,< 4,–,–,–,–,–,–,CC(C)(C)OC(=O)N1CCN(CCc2cccc3c2CC(=O)N3)CC1
38,–,1780,1780,77,–,–,–,CCCN(CCCCCCNc1nc(N)n2nc(-c3ccco3)nc2n1)CCc1cccc2c1CC(=O)N2
> 100000,< 4,–,–,–,–,–,–,O=C1Cc2c(CCN3CCNCC3)cccc2N1
> 100000,< 4,–,–,–,–,–,–,CC(C)(C)OC(=O)N1CCCN(CCc2cccc3c2CC(=O)N3)CC1
114,–,> 100000,–,66,–,–,–,CCCN(CCCNC(=O)CCCCCCCCCCCNC(=O)OC(C)(C)C)CCc1cccc2c1CC(=O)N2
> 100000,< 4,1480,1480,–,–,–,–,Nc1nc(N2CCCN(CCc3cccc4c3CC(=O)N4)CC2)nc2nc(-c3ccco3)nn12.O=C(O)C(F)(F)F
> 100000,< 4,59,58.9,–,1.07,0.0563,0.0605,Nc1nc(N2CCN(CCc3cccc4c3CC(=O)N4)CC2)nc2nc(-c3ccco3)nn12
–,–,1740,1740,–,–,–,–,CC(C)(C)OC(=O)N1CCC(Nc2nc(N)n3nc(-c4ccco4)nc3n2)CC1
389,–,1120,1120,77,–,–,–,CN(CCCNc1nc(N)n2nc(-c3ccco3)nc2n1)CCc1cccc2c1CC(=O)N2
311,–,120,120,65,3.64,0.0061,0.0222,CCCN(CCCNc1nc(Oc2ccc(CCNc3nc(N)n4nc(-c5ccco5)nc4n3)cc2)nc(N2CCOCC2)n1)CCc1cccc2c1CC(=O)N2.O=CO
1400,–,1070,1070,38,–,–,–,CCCN(CCCNC(=O)CCCCCCCCCCCNC(=O)CCCOc1ccc(CCNc2nc(N)n3nc(-c4ccco4)nc3n2)cc1)CCc1cccc2c1CC(=O)N2

Structure (SMILES),EC50 [1] [nM],pEC50 [1],IC50 ([2]; read-out: IC50) [nM],IC50 ([2]; read-out: pIC50 (converted)) [nM],Emax [3] [%],Kbb [4],"fraction unbound at 4 h, 5 µM [5]","fraction unbound at 4 h, 5 µM [6]"
CCCN1CCC[C@@H]2Cc3nc(N)ncc3C[C@H]21 [QUINELORANE],–,7.35,–,–,–,–,–,–
Nc1nc(NC2CCN(CCc3cccc4c3CC(=O)N4)CC2)nc2nc(-c3ccco3)nn12,> 100000,< 4,1510,1510,–,–,–,–
